The source made the active and inactive calls. No cut-off for these calls is given here.
What was measured:
[1] = tested on: Rattus norvegicus; assay: Ulcerogenic activity was measured in fasting rat with hyperaemia on peroral administration of 400 mg/kg; assay type: functional; conditions: route oral
How it was run: (§1)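 Rats (200–230 g), ten per group, fasted 24 h, given a single oral dose of 100, 200 or 400 mg/kg. Animals were killed 5 h after dosing. Stomach and small intestine were examined under a microscope for hyperaemia, epithelial shedding, petechiae, frank haemorrhage, and erosion or ulceration. Values are percent of animals showing hyperaemia or showing ulcer.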

[2] = species on record: Oryctolagus cuniculus; assay: Percent inhibition of cyclooxygenase activity of compound at 10 uM concentration; assay type: functional
How it was run: (§2)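 Microsomes came from rabbit distal colon mucosa, homogenized in Tris pH 8.0, centrifuged, resuspended and recentrifuged, and used immediately. Microsomes were preincubated with test agent 10 min at 37 °C in Tris–HCl pH 8.0 containing 2 mM glutathione, 5 mM L-tryptophan and 1 µM haematin. Then 20 µM arachidonic acid with [1-14C] tracer was added and reacted 5 min at 37 °C. PGE2 was separated by HPLC, radioactivity counted by scintillation, and inhibition taken against paired controls.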

[3] = tested on: Rattus norvegicus; assay: Percent of carageenam induced paw oedema inhibition in rat as a measure of anti-inflammatory activity at 80 mg/kg dose on peroral administration; assay type: functional; conditions: route oral
How it was run: (§3)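 Albino rats (125–160 g), five per group, dosed orally at 20, 40 or 80 mg/kg. After 30 min, 0.2 mL of 1% carrageenan in 0.9% NaCl was injected subcutaneously into the plantar aponeurosis of the hind paw. Paw volume was read by water plethysmometer at injection and at 3 h. Inhibition = (1 − Gt/Gc) × 100 against a carrageenan-only control group of five rats.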

[4] = species on record: Rattus norvegicus; assay: Effective dose of compound for anti-inflammatory activity; assay type: functional
[5] = tested on: Rattus norvegicus; assay: Ulcerogenic activity was measured in fasting rat with ulcer on peroral administration of 200 mg/kg; assay type: functional; conditions: route oral; how it was run: as §1
[6] = tested on: Rattus norvegicus; assay: Ulcerogenic activity was measured in fasting rat with hyperaemia on peroral administration of 100 mg/kg; assay type: functional; conditions: route oral; how it was run: as §1
[7] = tested on: Rattus norvegicus; assay: Ulcerogenic activity was measured in fasting rat with ulcer on peroral administration of 100 mg/kg; assay type: functional; conditions: route oral; how it was run: as §1
[8] = tested on: Rattus norvegicus; assay: Ulcerogenic activity was measured in fasting rat with hyperaemia on peroral administration of 200 mg/kg; assay type: functional; conditions: route oral; how it was run: as §1
[9] = tested on: Rattus norvegicus; assay: Ulcerogenic activity was measured in fasting rat with ulcer on peroral administration of 400 mg/kg; assay type: functional; conditions: route oral; how it was run: as §1
[10] = tested on: Rattus norvegicus; assay: Percent of carageenam induced paw oedema inhibition in rat as a measure of anti-inflammatory activity at 40 mg/kg dose on peroral administration; assay type: functional; conditions: route oral; how it was run: as §3
[11] = tested on: Rattus norvegicus; assay: Percent of carageenam induced paw oedema inhibition in rat as a measure of anti-inflammatory activity at 20 mg/kg dose on peroral administration; assay type: functional; conditions: route oral; how it was run: as §3
[12] = Acute lethal dose of compound was determined in mice when administered perorally; assay type: ADME; conditions: mouse, in vivo, po; read-out: ALD50
How it was run: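 Albino mice (25–30 g), groups of 10 per dose level, given test compound at several dose levels. Percent mortality in each group was recorded 24 h after dosing. The approximate 50% lethal dose (ALD50) was calculated by the Smith method.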

[13] = species on record: Oryctolagus cuniculus; assay: Percent inhibition of cyclooxygenase activity of compound at 10 uM concentration; No inhibition; assay type: functional; how it was run: as §2

SMILES | Ulcerogenic activity [1] [%] | Inhibition [2] [%] | Antiinflammatory Activity [3] [%] | ED50 [4] [mg/kg] | Ulcerogenic activity [5] [%] | Ulcerogenic activity [6] [%] | Ulcerogenic activity [7] [%] | Ulcerogenic activity [8] [%] | Ulcerogenic activity [9] [%] | Antiinflammatory Activity [10] [%] | Antiinflammatory Activity [11] [%] | LD50 [12] [mg/kg] | inhibition [13]
CC(=O)Oc1ccccc1C(=O)O [ASPIRIN] | 90 | 99 | 59.6 | 98.3 | 90 | 30 | 80 | 60 | 90 | 35.5 | 30.4 |  | 
Cc1ccccc1C(=O)c1cc(C)c(O)c(C(=O)c2ccccc2)c1 | 100 | 20 | 55.3 | 78.3 | 20 | 40 | 10 | 60 | 40 | 29.5 | 14.1 | > 1000 | 
Cc1cc(C(=O)c2ccccc2C)c(O)c(C(=O)c2ccccc2C)c1 | 90 | 70 | 64.1 | 77.2 | 10 | 50 | 5 | 70 | 15 | 33.2 | 16.6 | > 1000 | 
Cc1ccc(C(=O)c2cc(C)cc(C(=O)c3ccc(C)cc3)c2O)cc1 | 100 | 87 | 77.1 | 60.2 | 30 | 50 | 20 | 70 | 40 | 45.4 | 22.2 | > 1000 | 
Cc1cc(C(=O)c2cccc(Cl)c2)c(O)c(C(=O)c2cccc(Cl)c2)c1 | 90 |  | 94.1 | 51.2 | 20 | 30 | 10 | 60 | 12 | 48.2 | 30.3 | > 1000 | inactive
Cc1ccc(C(=O)c2cc(C(=O)c3ccccc3)cc(C)c2O)cc1 | 100 | 40 | 62.8 | 62.5 | 20 | 70 | 10 | 90 | 40 | 29.1 | 20.1 | > 1000 | 
CCCCC1C(=O)N(c2ccccc2)N(c2ccccc2)C1=O [PHENYLBUTAZONE] | 90 | 89 | 57.2 |  | 60 | 30 | 30 | 60 | 90 | 35.5 | 31.3 |  | 
Cc1cc(C(=O)c2ccccc2)c(O)c(C(=O)c2ccccc2)c1 | 60 |  | 45.5 | 77.5 | 50 | 20 | 40 | 40 | 80 | 22.2 | 13.7 | > 1000 | inactive

Source: ChEMBL document CHEMBL1137995, “Synthesis of some newer analogues of substituted dibenzoyl phenol as potent anti-inflammatory agents” (Bioorg Med Chem Lett, 2004)
